Measurements: ChEMBL document CHEMBL3580604, “Flavonoids from Matteuccia struthiopteris and Their Anti-influenza Virus (H1N1) Activity” (J Nat Prod, 2015)
Activity calls are given as the source filed them. The rule behind the calls is not given here.

Key:
[1] = Selectivity index, ratio of cytotoxicity for MDCK cells to EC50 for Influenza A virus A/PR/8/34 (H1N1) neuraminidase activity; assay type: toxicity, cell-based; settings: dog, read-out: Selectivity Index
Method in brief: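 SI calculated as CC50/EC50, with CC50 from the 72 h MDCK AlamarBlue assay and EC50 from the MUNANA neuraminidase assay on supernatants of PR8-infected MDCK cells at 48 h.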

MDCK = test: Cytotoxicity against MDCK cells assessed as cell viability after 72 hrs by MTT assay; assay type: cell-based, Canis lupus familiaris; settings: dog
[2] = target: Neuraminidase (Influenza A virus) (UniProt B4URF0); test: Inhibition of Influenza A virus A/PR/8/34 (H1N1) neuraminidase activity measured in infected MDCK cells using MUNANA as substrate assessed as fluorescence intensity after 48 hrs; assay type: cell-based; settings: Influenza A virus (A/Puerto Rico/8/1934(H1N1))
Method in brief: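 MDCK cells (2 × 10^4/well) infected with A/PR/8/34 at MOI 0.01, with samples (0.7–166 μM, DMEM with 1% DMSO) added at the same time. After 1 h at 37 °C the cells were washed and fresh sample-containing DMEM added for 48 h. Supernatant NA activity was read with MUNANA for 45 min at 37 °C (ex 355/em 485 nm). Triplicate runs; EC50 by linear extrapolation; ribavirin 0.8–200 μM control.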

Chain of Neuraminidase (Influenza A virus) (B4URF0 as listed by the source): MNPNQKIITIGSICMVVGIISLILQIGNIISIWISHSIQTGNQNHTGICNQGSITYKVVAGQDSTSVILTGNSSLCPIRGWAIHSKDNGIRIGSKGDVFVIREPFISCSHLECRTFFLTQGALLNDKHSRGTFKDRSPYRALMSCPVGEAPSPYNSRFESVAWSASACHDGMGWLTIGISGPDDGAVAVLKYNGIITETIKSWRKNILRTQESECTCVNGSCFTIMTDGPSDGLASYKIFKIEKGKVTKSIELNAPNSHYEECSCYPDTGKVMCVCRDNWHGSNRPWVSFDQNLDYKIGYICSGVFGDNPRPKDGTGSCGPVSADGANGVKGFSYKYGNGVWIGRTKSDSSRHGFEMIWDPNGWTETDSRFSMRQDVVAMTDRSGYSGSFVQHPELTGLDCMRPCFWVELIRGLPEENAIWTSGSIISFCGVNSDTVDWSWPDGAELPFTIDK

| Compound | selectivity ratio [1] | Activity (MDCK) | inhibition [2] |
| --- | --- | --- | --- |
| O=c1c(O[C@@H]2O[C@H](CO)[C@@H](O)[C@H](O)[C@H]2O)c(-c2ccc(O)cc2)oc2cc(O)cc(O)c12 [ASTRAGALIN] | 12.4 | Non-toxic | – |
| COc1c(O)cc([C@@H]2CC(=O)c3c(O)c(C)c(O[C@@H]4O[C@H](CO)[C@@H](O)[C@H](O)[C@H]4O)c(C)c3O2)cc1O | 34.4 | Non-toxic | – |
| C[C@@H]1O[C@@H](Oc2cc(O)c3c(=O)c(O[C@@H]4O[C@@H](C)[C@H](O)[C@@H](O)[C@H]4O[C@@H]4O[C@H](CO)[C@@H](O)[C@@H](O)[C@H]4O)c(-c4ccc(O)cc4)oc3c2)[C@H](O)[C@H](O)[C@H]1O | – | Non-toxic | inactive |
| CC(=O)O[C@@H]1[C@@H](O)[C@@H](O[C@@H]2O[C@H](CO)[C@@H](O)[C@H](O)[C@H]2O)[C@H](Oc2c(-c3ccc(O)cc3)oc3cc(O[C@@H]4O[C@@H](C)[C@H](O)[C@@H](O)[C@H]4O)cc(O)c3c2=O)O[C@H]1C | – | Non-toxic | inactive |
| CC(=O)O[C@@H]1[C@@H](O)[C@@H](O[C@@H]2O[C@H](CO)[C@@H](O)[C@@H](O)[C@H]2O)[C@H](Oc2c(-c3ccc(O)cc3)oc3cc(O[C@@H]4O[C@@H](C)[C@H](O)[C@@H](O)[C@H]4O)cc(O)c3c2=O)O[C@H]1C | – | Non-toxic | inactive |
| COc1c(O)cc(C2CC(=O)c3c(O)c(C)c(O)c(C)c3O2)cc1O (stereo not drawn) | 3.1 | Non-toxic | – |
| COC(=O)C1(O)CC(C)OC1O[C@H]1[C@H](Oc2c(-c3ccc(O)cc3)oc3cc(O[C@@H]4O[C@@H](C)[C@H](O)[C@@H](O)[C@H]4O)cc(O)c3c2=O)O[C@@H](C)[C@H](O)[C@H]1O (stereo partly drawn) | – | Non-toxic | inactive |
| COC(=O)C(C)OC(O[C@H]1[C@H](Oc2c(-c3ccc(O)cc3)oc3cc(O[C@@H]4O[C@@H](C)[C@H](O)[C@@H](O)[C@H]4O)cc(O)c3c2=O)O[C@@H](C)[C@H](O)[C@H]1O)C(O)C(=O)OC (stereo partly drawn) | – | Non-toxic | inactive |
| C[C@@H]1O[C@@H](Oc2cc(O)c3c(=O)c(O[C@@H]4O[C@@H](C)[C@H](O)[C@@H](O)[C@H]4O[C@@H]4O[C@@H](C)[C@H](O)[C@@H](O)[C@H]4O)c(-c4ccc(O)cc4)oc3c2)[C@H](O)[C@H](O)[C@H]1O | – | Non-toxic | inactive |
